Results: article PMC7894400 (CPT: Pharmacometrics & Systems Pharmacology, 2021)
Several values for one entry are separate records, joined by “and”; a condition that tells them apart may be missing. Equal entries are not always repeated. Entries after “also recorded” stand apart in the source; their conditions may differ.

Tests used:
CYP3A and UGT1A4 = conditions: cited from earlier work
[1] = cited from earlier work
[2] = Population pharmacokinetic; type: in vivo, human
How it was run: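 Pooled plasma data from a phase I/II study in ALK+ or ROS1+ NSCLC (10–200 mg oral q.d. or 35–100 mg b.i.d.) plus six healthy-participant studies (100 mg oral doses; one study 50 mg i.v.). Nonlinear mixed effects, FOCEI; central/peripheral volumes, first-order ka, F; clearance time-varying from single-dose CLI to steady-state CLMX via induction rate constant; exponential between-subject effects; covariates include rabeprazole co-administration on ka and F.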

[3] = cited from earlier work; remark: listed apart in the source
[4] = bootstrap mean, 1,000 resampled datasets
[5] = high BWT 91.3 kg (90th percentile), final PopPK model prediction
[6] = highest possible exposure at 100 mg q.d.: BWT 50 kg, BALB 3.2 mg/dL, no PPI use
[7] = low BWT 50 kg (10th percentile), final PopPK model prediction
[8] = lowest possible exposure at 100 mg q.d.: BWT 91.3 kg, BALB 4.6 mg/dL, PPI use
[9] = healthy volunteers, study B7461008

SMILES: C[C@H]1Oc2cc(cnc2N)-c2c(nn(C)c2C#N)CN(C)C(=O)c2ccc(F)cc21 [lorlatinib]
- metabolizing enzymes (CYP3A and UGT1A4): metabolized primarily by cytochrome P450 (CYP)3A and UGT1A4, and to a lesser extent by CYP2C8, CYP2C19, CYP3A5, and UGT1A3
- dose-limiting toxicities ([1]; 150 mg q.d., dose escalation portion of Study B7461001): dose‐limiting toxicities were seen
- steady-state lorlatinib CL versus dose ([1]; Study B7461001, noncompartmental analysis): increased with increasing dose
- levels of CYP3A4 activity (urine 6-beta-hydroxy-cortisol/cortisol and plasma 4-beta-hydroxy-cholesterol/cholesterol ratios) ([1]; phase I portion of B7461001, multiple dosing): initially increased with time following multiple dosing
- accumulation after multiple dosing ([1]; phase I portion of B7461001): less than expected
- lower CL (initial and time-varying induced) compared with 100 mg q.d. ([2]; 10 mg q.d. lorlatinib): 12.4%
- higher CL (initial and time-varying induced) compared with 100 mg q.d. ([2]; 200 mg q.d. lorlatinib): 13.8%
- decrease in ka relative to a typical patient without PPI use ([2]; PPI use): 67.5%
- θ CLMX [2, 4]: 14.584 L/h
- θ D1 [2, 4]: 1.149 h
- θ F [2, 4]: 0.764
- θ IND [2, 4]: 0.027
- θ PPI on ka [2, 4]: −0.664
- θ Q [2, 4]: 22.491 L/h
- θ V2 [2, 4]: 120.618 L
- θ V3 [2, 4]: 156.640 L
- θ ka [2, 4]: 3.128 h⁻¹
- ωFωCL [2, 4]: -0.005
- ωV2ωV3 [2, 4]: −0.017
- ω^2 F [2, 4]: 0.023
- ω^2 V2 [2, 4]: 0.085
- ω^2 V3 [2, 4]: 0.099
- ω^2 ka [2, 4]: 2.345
- increase in CL with every unit of BALB over 4 mg/dL ([2]; final PopPK model): 6.68%
- θ BALB on CL (covariate effect of baseline albumin) ([2]; final PopPK model estimate): 0.067
- θ D1, zero-order duration of absorption ([2]; final PopPK model estimate): 1.15 h and 1.148 h
- θ PPI on ka (covariate effect of proton pump inhibitor use) ([2]; final PopPK model estimate): –0.675
- θ TDOSE on CL (covariate effect of total daily dose) ([2]; final PopPK model estimate): 0.001
- θ WNCL on CL (covariate effect of standardized creatinine clearance) ([2]; final PopPK model estimate): 0.235
- ωFωCL (IIV covariance) ([2]; final PopPK model estimate): -0.006
- ωV2ωV3 (IIV covariance) ([2]; final PopPK model estimate): −0.017
- ω^2 F (IIV) ([2]; final PopPK model estimate): 0.022
- ω^2 V2 (IIV) ([2]; final PopPK model estimate): 0.086
- ω^2 V3 (IIV) ([2]; final PopPK model estimate): 0.101
- ω^2 ka (IIV) ([2]; final PopPK model estimate): 2.329
- θ ka, first-order absorption rate constant ([2]; final PopPK model estimate, no PPI use): 3.1 h⁻¹ and 3.11 h⁻¹ and 3.113 h⁻¹
- θ IND, rate constant of induction ([2]; final PopPK model estimate, unit not given): 0.0199 and 0.020
- increase in CL compared with the typical patient (BALB 4 mg/dL) ([2]; high BALB 4.6 mg/dL (90th percentile)): 4%
- increase in CL relative to the typical patient [2, 5]: 22%
- increase in V2 relative to the typical patient [2, 5]: 30.4%
- change in ka compared with a typical patient [2, 6]: unchanged
- decrease in CL compared with a typical patient [2, 6]: 26.5%
- decrease in V2 compared with a typical patient [2, 6]: 28.6%
- bioavailability ([2]; human, plasma, oral): 75.9%
- reduction in CL relative to a typical patient [2, 7]: 22.3%
- reduction in V2 relative to a typical patient [2, 7]: 28.6%
- decrease in ka compared with a typical patient [2, 8]: 67.5%
- increase in CL compared with a typical patient [2, 8]: 26.9%
- increase in V2 compared with a typical patient [2, 8]: 30.4%
- effect of a high-fat meal on lorlatinib exposure [3]: not to have a meaningful effect
- effect of PPI rabeprazole co-administration on lorlatinib AUCinf [3, 9]: no effect; also recorded: without changing
- reduction of lorlatinib Cmax by co-administration of the PPI rabeprazole [3, 9]: ~ 30% and 30%
